Shown are actives, neighbours in structure and some others; about 1.4% of the full set was active somewhere.
KLK5 inh – inhibitors of human kallikrein 5. Q9Y337. recombinant hK5, fluorogenic AMC substrate cleavage. inhibition, % at 5 µM. 210,000 tested, 0.59% active;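 active means inhibition of 40% or more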;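 further: 0% = enzyme controls without compound and 100% = no-enzyme blanks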
m-calpain inh – inhibitors of pig calpain II | purified calpain II, fluorogenic peptide substrate, 30 min | inhibition, % at 16 µM | 220,000 tested, 0.37% active | AID 1236;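 active means inhibition above about 50%, limit read from the data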
FXIIa inh 1536 – factor XIIa (human) inhibition; P00748; purified FXIIa, Boc-QGR-AMC fluorogenic substrate, 2 h; inhibition, % at 5 µM; 220,000 tested, 0.3% active; AID 800; in the data active means inhibition above about 40%;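 further: 0% = enzyme with no compound and 100% = blank without enzyme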
Target sequence (P00748 20-372 limits assumed): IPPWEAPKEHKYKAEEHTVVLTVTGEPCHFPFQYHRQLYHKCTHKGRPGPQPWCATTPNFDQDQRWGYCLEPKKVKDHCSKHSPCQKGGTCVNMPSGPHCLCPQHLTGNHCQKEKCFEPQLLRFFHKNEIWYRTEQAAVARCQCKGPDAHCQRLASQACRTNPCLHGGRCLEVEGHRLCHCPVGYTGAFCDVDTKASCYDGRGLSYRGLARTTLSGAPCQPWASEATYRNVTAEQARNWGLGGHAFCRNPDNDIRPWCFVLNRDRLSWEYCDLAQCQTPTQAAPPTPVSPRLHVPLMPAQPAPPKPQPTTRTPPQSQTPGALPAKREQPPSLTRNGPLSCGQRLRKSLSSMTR
Target sequence (P00748 373-615 limits assumed): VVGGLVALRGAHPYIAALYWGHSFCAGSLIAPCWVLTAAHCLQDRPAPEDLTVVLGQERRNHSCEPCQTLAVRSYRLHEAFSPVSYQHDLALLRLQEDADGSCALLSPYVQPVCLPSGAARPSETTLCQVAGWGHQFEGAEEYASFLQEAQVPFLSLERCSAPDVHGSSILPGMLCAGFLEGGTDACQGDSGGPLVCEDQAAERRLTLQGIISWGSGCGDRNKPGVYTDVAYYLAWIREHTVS
FXIa inh 1536 – blocks human coagulation factor XIa protease activity | AID 798 | inhibition, % at 5 µM | P03951 | purified FXIa, Boc-Glu-Ala-Arg-AMC fluorogenic substrate | 220,000 tested, 0.14% active;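 active means inhibition of at least 40%; inactive means inhibition below 40%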;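 further: fluorescence of freed AMC excited at 355 nm; 0% = enzyme without compound and 100% = no enzyme blank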
Thrombin inh – blocks human thrombin protease activity; P00734; alpha-thrombin, Boc-VPR-AMC fluorogenic substrate cleavage; inhibition, % at 5 µM; 220,000 tested, 0.26% active;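 active means inhibition at or above 40%; inactive means inhibition below 40%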;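 further: 0% = enzyme with no compound and 100% = wells without enzyme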
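System – human alpha-thrombin · Medium – pH 7.5 Tris (50 mM) with NaCl 150 mM, Tween 20 0.05% · Compound – single-point dosing at 5 µM, 0.2% DMSO · Incubation – enzyme reaction carried out at room temperature · Technique – fluorescence of released AMC, ex 355 nm, em 460 nm · Read-out basis – % inhibition of thrombin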
An asterisk follows results filed as active; . = no result shown.

SMILES | KLK5 inh | m-calpain inh | FXIIa inh 1536 | FXIa inh 1536 | Thrombin inh
Cc1[nH]c2ccccc2c1/C=N/NC(=S)NCc1ccccc1 | 1 | 64* | 4 | -2 | -5
COc1cccc(CNC(=O)Cc2nc3nc(C)cc(C)n3n2)c1 | -26 | 7 | 3 | -8 | -9
COCC(=O)n1nc(-c2ccccc2)nc1NCc1ccc(N(C)C)cc1 | -25 | -8 | -7 | -7 | 12
CC(C)C(=O)N1CCN(c2ccccc2N)CC1 | -1 | 81* | 8 | -3 | -4
Cc1cc(C)c(S(=O)(=O)ON2C(=O)c3ccccc3C2=O)cc1C | 29 | 13 | 38 | 72* | 56*
Cc1cccc2c1N(C)C(=O)C2=O | -3 | -19 | 7 | 1 | -14
COc1ccc2c(=O)c3c(=O)n(-c4ccccc4)c(-c4ccc(C)cc4)nc3oc2c1 | -6 | 25 | 3 | -9 | -3
O=C(Nc1ccccc1C(=O)NCc1ccco1)c1ccccc1 | -8 | -12 | 4 | 5 | 2
CCC(C)[C@H](NC(=O)NCc1ccc(S(N)(=O)=O)cc1)C(=O)O (stereo partly specified) | 1 | -14 | 9 | 4 | -1
COc1ccc(-c2noc(-c3cccs3)n2)cc1OC | 5 | 9 | 10 | -6 | -1
Cc1nn(Cc2ccc(Cl)cc2Cl)c(C)c1NC(=O)c1nn(C)cc1Cl | 20 | 60* | 15 | 2 | 3
CCCOc1nc(SCCC)nc2c1cnn2-c1ccccc1 | -3 | 38 | 6 | 1 | -9
COC(=O)CSc1nc2cc(OC)ccc2n1C | 1 | 11 | 11 | 7 | 3
CCN(Cc1ccncc1)C(=O)c1cc(Br)cc(Br)c1O | 2 | 12 | 4 | -2 | -2
Cc1ccc(Cn2c(O)c(N=NC(=S)Nc3ccccc3F)c3cc(S(=O)(=O)N4CCOCC4)ccc32)cc1 | 95* | -109 | 37 | 50* | 2
CN(C)S(=O)(=O)N1CCc2ccccc21 | 72* | 5 | 23 | 10 | 24
CCNC(=S)Nc1ccc(S(=O)(=O)Nc2cc(C)nc(C)n2)cc1 | 7 | -1 | 6 | 0 | -2
CN(C)c1ccc(-c2nnn(CC(=O)Nc3ccccc3N3CCOCC3)n2)cc1 | 66* | 13 | 8 | 5 | 8
Cc1ccc(NC(=O)CN(C)C(=O)CCC(=O)c2cccs2)cc1 | 14 | 14 | -3 | 7 | 47*
Cc1ccc(NC(=O)Cc2ncc(C(F)(F)F)cc2Cl)cc1Cl | 57* | 18 | 8 | -2 | 1
CCOC(=O)C1CCN(S(=O)(=O)c2cc(Br)cc3c2N(C(=O)C2CC2)CC3)CC1 | -2 | 61* | 7 | -3 | -2
CSCCC(NC(=O)c1cncc(Br)c1)C(=O)O (stereo unspecified) | 52* | 8 | 16 | -3 | 9
COc1ccc(OC)c(NC(=O)CSc2nnnn2C)c1 | -22 | -8 | 4 | 12 | -1
CCOC(=O)c1c(C)nc2sc3c(=O)n(-c4ccc(OC)cc4)nnc3c2c1-c1ccc(OC)cc1 | 45* | -30 | 24 | 20 | 3
O=C(c1cccc([N+](=O)[O-])c1)n1nc(-c2ccccc2)nc1NCc1ccccc1 | -8 | 22 | 6 | 10 | 67*
SMILES | KLK5 inh | m-calpain inh | FXIIa inh 1536 | FXIa inh 1536 | Thrombin inh
CC1CCCCN1S(=O)(=O)c1coc(C(N)=O)c1 (stereo unspecified) | 42* | 10 | 33 | 3 | 18
Cc1ccccc1C(=O)Oc1ccc(-c2csnn2)cc1 | 0 | 42 | 10 | 4 | 3
O=C(Nc1ccccc1N1CCOCC1)c1cccc(NS(=O)(=O)c2ccc(F)c(F)c2)c1 | -1 | -27 | 6 | -2 | -4
Cc1ccc(-c2cc(Cc3ccncc3)c(=O)[nH]n2)cc1 | 0 | -18 | 5 | -3 | -5
COC(=O)/C(=C/Nc1ccccc1)[N+](=O)[O-] | -2 | 32 | 46* | 27 | 3
Cc1ccc(CCNC(=O)C2CCCN(C(=O)c3cc4sccc4n3C)C2)cc1 (stereo unspecified) | 47* | 35 | 7 | 9 | 28
COc1ccc2c(c1)CCc1c(C(=O)NCc3ccc(F)cc3)noc1-2 | -7 | -16 | 49* | 6 | -3
CCCC(C)NC(=O)Cc1ccccc1 (stereo unspecified) | 8 | 15 | 45* | 4 | 4
Cn1nnnc1SC(C(=O)Nc1cccc(C(F)(F)F)c1)c1ccccc1 (stereo unspecified) | -10 | 54* | 9 | -3 | -4
Cc1ccc(NC(=O)C(=O)NCCN2CCN(C(=S)Nc3ccccc3)CC2)cc1 | -10 | 0 | 7 | 6 | -1
COc1ccccc1NC(=O)CSc1nnnn1C | 7 | 34 | 59* | 33 | -1
O=S(=O)(Cc1ccccc1)NCC1CCCN(Cc2ccc3nonc3c2)C1 (stereo unspecified) | 3 | 0 | 5 | -3 | -5
COc1ccccc1NC(=O)c1ccc2c(c1)nnn2C | -2 | 13 | 8 | 2 | .
CCOCCCNC(=O)/C(C#N)=C/c1ccccc1F | -23 | -1 | 13 | 1 | 0
Cc1ccc(S(=O)(=O)N(Cc2ccccc2)c2ccccc2C(=O)Nc2ccccc2C(=O)NCc2ccco2)cc1 | -9 | -52 | 6 | 2 | -2
Cc1cc(-c2ccco2)n(CC(=O)NCc2ccccc2)n1 | -3 | -2 | 7 | 10 | 2
CCOC(=O)CNC(=O)CSc1nnc(-c2ccc(OC)cc2)n1CC | -6 | -11 | 6 | -2 | -8
CCOC(=O)c1c(-c2ccccc2)csc1NC(=O)CSc1nnnn1C | 18 | -11 | 2 | -4 | -3
CCOC(=O)c1cn(CC2CC2)c2cc(F)c(F)cc2c1=O | -1 | -7 | 2 | -4 | -3
CCC(=O)NCc1csc(-c2cccs2)n1 | -4 | -8 | 6 | 2 | -6
O=C(CCC(=O)OCc1ccc(C(=O)Oc2ccc(Cl)cc2)cc1)Nc1ccccc1 | 52* | 28 | 35 | 1 | 12
Nc1nnc(SCc2c(F)cccc2Cl)s1 | -3 | 5 | 2 | -1 | -5
CC(=O)c1c(C)nn(-c2ccccc2)c1C | -4 | -6 | 11 | 2 | -3
CCOC(=O)c1cn(CC(=O)Nc2ccccc2C(=O)OCC)nn1 | 10 | -22 | 12 | -15 | 3
COc1ccc(-n2c(=S)[nH]c3cc(C(=O)Nc4cccc(C)c4)ccc3c2=O)cc1 | -34 | 17 | -2 | -5 | -11
CN(C)CCNc1ncnc2c1sc1nc(-c3ccccc3)c3c(c12)CCCC3 | 18 | 3 | 42* | 25 | 17
CN(C)c1ccc(NC(=O)c2cccc(N3C(=O)CCC3=O)c2)cc1 | 0 | -1 | 12 | 5 | 2

Assay outcomes (PubChem)
